Columns and labels:
Format in all cases: in vivo, human
[1] = tested on: healthy male subjects; assay: Treatment emergent adverse events, single dose study; details: for Nausea, incidence: healthy elderly males; for Diarrhea, incidence / Vomiting, incidence: healthy elderly subjects
[2] = tested on: healthy male subjects; assay: Adaptive tracking; details: donepezil 10 mg oral; healthy elderly males
Summary of the method: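 Healthy males got one intranasal spray dose in a double-dummy design with oral capsules: 11 mg for young subjects, 22 or 33 mg for elderly subjects, 6 per dose, with age-matched nasal placebo. NeuroCart tests were run twice before dosing, then at 1, 2, 3, 4, 5, 6, 8 and 10 h after, in a quiet room, one subject per session. Analysis was mixed-model ANOVA: treatment, time and treatment×time fixed, subject random, baseline as covariate.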

[3] = Plasma pharmacokinetics after single intranasal dose of Gln-1062; details: for half-life / AUC(0-inf) / Cmax: male, human, inhaled or intranasal
[4] = tested on: healthy male subjects; assay: VAS nausea, single dose; details: healthy elderly males
[5] = tested on: healthy male subjects; assay: NeuroCart test battery, overall pharmacodynamic effects; details: galantamine 16 mg oral; healthy elderly males
Summary of the method: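 Double-blind study in healthy nonsmoking elderly men (cohorts 3–4, 12 on active drug). A single oral 16 mg dose was given at the same time as the other cohort treatments, with elderly double-placebo controls. Battery: N-back, Stroop, adaptive tracking, Bond–Lader VAS, pharmaco-EEG, eye movements, pupil size, body sway, face encoding/recognition and VVLT. Two baseline runs, then 1–6, 8 and 10 h post-dose. VVLT ran at 1 h 30 min only; face recognition predose and at 1 h 45 min. Analysis by mixed-model ANOVA with fixed factor treatment.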

COc1cc2c(cc1OC)C(=O)C(CC1CCN(Cc3ccccc3)CC1)C2 (stereo not drawn) [donepezil, reference compound]
Nausea, incidence ([1]; donepezil 10 mg oral): 16.7% | Diarrhea, incidence ([1]; donepezil 10 mg oral): 33.3% | Vomiting, incidence ([1]; donepezil 10 mg oral): 16.7% | adaptive tracking compared with placebo (in words) [2]: improvement

COc1ccc2c3c1O[C@H]1C[C@@H](O)C=C[C@@]31CCN(C)C2 [galantamine]
half-life [3]: ~10 h | AUC(0-inf) ([3]; 5.5 mg): 268 ng·h/mL | Cmax ([3]; 5.5 mg): 17.6 ng/mL | half-life ([3]; 5.5 mg): 9.85 h | AUC(0-inf) ([3]; 11 mg): 367 ng·h/mL | Cmax ([3]; 11 mg): 27.7 ng/mL | half-life ([3]; 11 mg): 7.94 h | AUC(0-inf) ([3]; 22 mg): 799 ng·h/mL | Cmax ([3]; 22 mg): 46.5 ng/mL | half-life ([3]; 22 mg): 8.71 h | AUC(0-inf) ([3]; 33 mg): 1190 ng·h/mL | Cmax ([3]; 33 mg): 76.1 ng/mL | half-life ([3]; 33 mg): 9.24 h | AUC(0-inf) ([3]; 44 mg): 1530 ng·h/mL | Cmax ([3]; 44 mg): 74.7 ng/mL | half-life ([3]; 44 mg): 11.1 h | Tmax for galantamine after administration of Gln-1062 ([3]; over the Gln-1062 intranasal dose levels): 2.3 to 4.7 h | Cold sweat or hyperhidrosis, incidence ([1]; galantamine 16 mg oral): 33.3% | Nausea, incidence ([1]; galantamine 16 mg oral): 33.3% | Diarrhea, incidence ([1]; galantamine 16 mg oral): 8.3% | Vomiting, incidence ([1]; galantamine 16 mg oral): 41.7% | peak of nausea (VAS nausea), time after administration [4]: 2 h | pharmacodynamic effects compared with placebo [5]: did not induce any measurable pharmacodynamic effects

— publication PMC5644278 (Alzheimer's & Dementia : Translational Research & Clinical …, 2016)
